Measured values published in ChEMBL document CHEMBL1138667, “Phenylguanidines as selective nonpeptide melanocortin-5 receptor antagonists” (J Med Chem, 2004).

Experiments:
Melanocortin receptor 3 = Melanocortin receptor 3 (Homo sapiens, UniProt P41968); assay: Binding affinity for human melanocortin 3 receptor
How it was run: (§1)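 Human MC1, MC3 or MC4 receptor expressed in HEK293 cells. Membranes bearing each receptor were used in a competitive binding assay measuring inhibition of [125I]NDP-MSH binding, with inhibition curves generated.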

Melanocortin receptor 5 [1] = biological target: T1, Melanocortin receptor 5 (Homo sapiens, UniProt P33032); assay: Inhibition of [125I]NDP-MSH binding to human Melanocortin 5 receptor expressed in HEK293 cells; format: cell-based
How it was run: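 Competitive binding on membranes from HEK293 cells stably expressing human MC5 receptor, with [125I]NDP-MSH as the radioligand. Inhibition of radioligand binding was measured and Ki derived from more than 3 determinations.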

Melanocortin receptor 4 [2] = biological target: T2, Melanocortin receptor 4 (Homo sapiens, UniProt P32245); assay: Binding affinity for human melanocortin 4 receptor; how it was run: as §1
[3] = biological target: T3, Melanocyte-stimulating hormone receptor (Homo sapiens, UniProt Q01726); assay: Percentage inhibition of human melanocortin 1 receptor at 10 uM
Target sequence in this assay (Q01726 whole entry, looked up): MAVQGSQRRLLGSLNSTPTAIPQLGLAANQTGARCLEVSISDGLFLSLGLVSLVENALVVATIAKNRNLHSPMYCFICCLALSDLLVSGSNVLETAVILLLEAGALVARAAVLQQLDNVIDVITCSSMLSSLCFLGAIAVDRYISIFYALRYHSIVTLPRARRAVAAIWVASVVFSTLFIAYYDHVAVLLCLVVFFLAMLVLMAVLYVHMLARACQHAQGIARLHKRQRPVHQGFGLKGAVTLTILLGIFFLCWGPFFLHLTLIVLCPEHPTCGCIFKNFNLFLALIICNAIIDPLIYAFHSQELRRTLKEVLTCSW

Melanocortin receptor 5 [4] = biological target: T1, Melanocortin receptor 5; assay: Inhibition of human Melanocortin 5 receptor
Melanocortin receptor 4 [5] = biological target: T2, Melanocortin receptor 4; assay: Intrinsic activity as percentage of maximal melanocortin receptor 4 related cAMP production relative to alpha-MSH; format: functional
[6] = biological target: T3, Melanocyte-stimulating hormone receptor; assay: Binding affinity for human melanocortin 1 receptor; how it was run: as §1
Target sequence in this assay (Q01726 whole entry): as the sequence (Q01726 whole entry, looked up) above

T1 sequence (P33032 whole entry): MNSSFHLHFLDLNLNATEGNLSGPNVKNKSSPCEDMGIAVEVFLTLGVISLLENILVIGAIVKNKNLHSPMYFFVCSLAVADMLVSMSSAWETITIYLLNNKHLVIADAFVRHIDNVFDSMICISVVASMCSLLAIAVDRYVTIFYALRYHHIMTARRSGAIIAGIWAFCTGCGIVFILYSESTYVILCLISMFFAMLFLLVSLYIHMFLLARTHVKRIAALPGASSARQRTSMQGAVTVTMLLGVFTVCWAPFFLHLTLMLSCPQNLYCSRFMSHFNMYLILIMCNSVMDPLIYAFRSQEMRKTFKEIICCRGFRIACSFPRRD
T2 sequence (P32245 whole entry): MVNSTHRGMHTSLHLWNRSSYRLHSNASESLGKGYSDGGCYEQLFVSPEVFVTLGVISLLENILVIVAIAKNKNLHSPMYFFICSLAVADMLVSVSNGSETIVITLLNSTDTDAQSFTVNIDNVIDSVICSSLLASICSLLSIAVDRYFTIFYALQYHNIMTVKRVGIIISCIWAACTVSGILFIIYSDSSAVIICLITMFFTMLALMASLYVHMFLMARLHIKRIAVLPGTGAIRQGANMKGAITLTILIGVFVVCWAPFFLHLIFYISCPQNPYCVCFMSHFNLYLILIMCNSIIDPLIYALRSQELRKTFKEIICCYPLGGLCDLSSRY
Chain of Melanocortin receptor 3 (P41968 whole entry): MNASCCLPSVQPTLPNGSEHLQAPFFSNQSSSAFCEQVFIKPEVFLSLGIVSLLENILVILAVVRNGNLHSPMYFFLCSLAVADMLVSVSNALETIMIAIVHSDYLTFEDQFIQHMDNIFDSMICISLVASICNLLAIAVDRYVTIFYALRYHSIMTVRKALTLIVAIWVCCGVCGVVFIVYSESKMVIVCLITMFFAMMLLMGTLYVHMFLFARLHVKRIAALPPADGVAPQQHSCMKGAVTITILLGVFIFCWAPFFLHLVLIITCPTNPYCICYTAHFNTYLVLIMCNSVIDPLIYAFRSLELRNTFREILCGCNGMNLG

Q: Which Ki (Melanocortin receptor 3) does the source give for `CC(C)(N)C/N=C(\Nc1ccc(C(=O)NCCc2ccc(Cl)cc2Cl)cc1)NC1CCCCC1` here?
A: 2400 nM

Q: What about the Ki (Melanocortin receptor 5 [1]) of the same compound?
A: 5.3 nM

Q: And the Ki (Melanocortin receptor 4 [2])?
A: 1300 nM

Q: What about the inhibition [3] of the same compound?
A: 27%

Q: And the IC50 (Melanocortin receptor 5 [4])?
A: 530 nM

Q: What about the IA (Melanocortin receptor 4 [5]) of the same compound?
A: 45%

Q: Which results are given for `C[C@@H]1CN(/C(=N/c2ccc(C(=O)NCCc3ccc(Cl)cc3Cl)cc2)NC2CCCCC2)CCN1`?
A: inhibition [3]: 25%; IA (Melanocortin receptor 4 [5]): 37%

Q: With `Cc1ccc(C)c(N2CCN(C(=NC3CCCCC3)Nc3ccc(C(=O)NCCc4ccc(Cl)cc4Cl)cc3)CC2)c1` as the compound, how does the Ki (Melanocortin receptor 5 [1]) read?
A: 1760 nM

Q: What does the source list for `C[C@@H]1CN(C(=NC2CCCCC2)Nc2ccc(C(=O)NCCc3ccc(Cl)cc3Cl)cc2)CCN1`?
A: Ki (Melanocortin receptor 3): 3500 nM; Ki (Melanocortin receptor 5 [1]): 2.1 nM; Ki (Melanocortin receptor 4 [2]): 840 nM; IC50 (Melanocortin receptor 5 [4]): 70 nM

Q: Which Ki (Melanocortin receptor 5 [1]) does the source give for `O=C(NCCc1ccc(Cl)cc1Cl)c1ccc(NC(=NC2CCCCC2)N2CCN(c3ccccc3)CC2)cc1` here?
A: 290 nM

Q: Which Ki [6] does the source give for `C[C@@H]1CN[C@@H](C)CN1/C(=N/c1ccc(C(=O)NCCc2ccc(Cl)cc2Cl)cc1)NC1CCCCC1` here?
A: 360 nM

Q: What about the Ki (Melanocortin receptor 3) of the same compound?
A: 2800 nM

Q: And the Ki (Melanocortin receptor 5 [1])?
A: 5.9 nM

Q: What about the Ki (Melanocortin receptor 4 [2]) of the same compound?
A: 840 nM

Q: What about the IC50 (Melanocortin receptor 5 [4]) of the same compound?
A: 380 nM

Q: For `O=C(NCCc1ccc(Cl)cc1Cl)c1ccc(NC(=NC2CCCCC2)N2CCN(c3ncccn3)CC2)cc1`, which Ki (Melanocortin receptor 5 [1]) is on record?
A: 305 nM

Q: How did the Ki (Melanocortin receptor 5 [1]) turn out when `CCCN(CCC)/C(=N/c1ccc(C(=O)NCCc2ccc(Cl)cc2Cl)cc1)NC1CCCCC1` was run?
A: 360 nM

Q: Which results are given for `C[C@H]1CN(/C(=N/c2ccc(C(=O)NCCc3ccc(Cl)cc3Cl)cc2)NC2CCCCC2)CCN1`?
A: Ki (Melanocortin receptor 3): 2800 nM; Ki (Melanocortin receptor 5 [1]): 21 nM; Ki (Melanocortin receptor 4 [2]): 580 nM; inhibition [3]: 29%; IC50 (Melanocortin receptor 5 [4]): 380 nM; IA (Melanocortin receptor 4 [5]): 65%

Q: For `CC1CN(/C(=N/c2ccc(C(=O)NCCc3ccc(Cl)cc3Cl)cc2)NC2CCCCC2)CC(C)N1` (stereo not given), which inhibition [3] is on record?
A: 23%

Q: What about the IA (Melanocortin receptor 4 [5]) of the same compound?
A: 76%

Q: How did the Ki (Melanocortin receptor 5 [1]) turn out when `CC1C(=O)NCCN1C(=NC1CCCCC1)Nc1ccc(C(=O)NCCc2ccc(Cl)cc2Cl)cc1` (stereo not given) was run?
A: 1050 nM

Q: Which Ki (Melanocortin receptor 5 [1]) does the source give for `CN(/C(=N/c1ccc(C(=O)NCCc2ccc(Cl)cc2Cl)cc1)NC1CCCCC1)C1CCCCC1` here?
A: 91 nM

Q: `O=C(NCCc1ccc(Cl)cc1Cl)c1ccc(NC(=NC2CCCCC2)NCc2cc(F)cc(F)c2)cc1` was tested. Which Ki (Melanocortin receptor 5 [1]) did it give?
A: 70 nM

Q: For `CC1CN(C(=NC2CCCCC2)Nc2ccc(C(=O)NCCc3ccc(Cl)cc3Cl)cc2)CC(C)O1` (stereo not given), which Ki (Melanocortin receptor 5 [1]) is on record?
A: 350 nM

Q: For `CNC1CCN(/C(=N/c2ccc(C(=O)NCCc3ccc(Cl)cc3Cl)cc2)NC2CCCCC2)C1` (stereo not given), which Ki (Melanocortin receptor 3) is on record?
A: 2300 nM

Q: And the Ki (Melanocortin receptor 5 [1])?
A: 36 nM

Q: And the Ki (Melanocortin receptor 4 [2])?
A: 1400 nM

Q: And the inhibition [3]?
A: 27%

Q: What about the IC50 (Melanocortin receptor 5 [4]) of the same compound?
A: 630 nM

Q: What about the IA (Melanocortin receptor 4 [5]) of the same compound?
A: 36%

Q: What does the source list for `CC1CN(C(=NC2CCCCC2)Nc2ccc(C(=O)NCCc3ccc(Cl)cc3Cl)cc2)CC(C)N1` (stereo not given)?
A: Ki (Melanocortin receptor 3): 3900 nM; Ki (Melanocortin receptor 5 [1]): 11 nM; Ki (Melanocortin receptor 4 [2]): 590 nM; IC50 (Melanocortin receptor 5 [4]): 89 nM

Q: Which Ki (Melanocortin receptor 5 [1]) does the source give for `CN1CCN(/C(=N/c2ccc(C(=O)NCCc3ccc(Cl)cc3Cl)cc2)NC2CCCCC2)CC1` here?
A: 50 nM

Q: With `O=C1CN(C(=NC2CCCCC2)Nc2ccc(C(=O)NCCc3ccc(Cl)cc3Cl)cc2)CCN1` as the compound, how does the Ki (Melanocortin receptor 5 [1]) read?
A: 560 nM

Q: With `CC1CC(C)CN(C(=NC2CCCCC2)Nc2ccc(C(=O)NCCc3ccc(Cl)cc3Cl)cc2)C1` (stereo not given) as the compound, how does the Ki (Melanocortin receptor 5 [1]) read?
A: 144 nM

Q: `NC1CCN(C(=NC2CCCCC2)Nc2ccc(C(=O)NCCc3ccc(Cl)cc3Cl)cc2)CC1` was tested. Which Ki (Melanocortin receptor 5 [1]) did it give?
A: 230 nM

Q: How did the Ki [6] turn out when `O=C(NCCc1ccc(Cl)cc1Cl)c1ccc(N/C(=N\C2CCNC2)NC2CCCCC2)cc1` (stereo not given) was run?
A: 1900 nM

Q: What about the Ki (Melanocortin receptor 3) of the same compound?
A: 2500 nM

Q: And the Ki (Melanocortin receptor 5 [1])?
A: 26 nM

Q: What about the Ki (Melanocortin receptor 4 [2]) of the same compound?
A: 1500 nM

Q: What about the IC50 (Melanocortin receptor 5 [4]) of the same compound?
A: 530 nM

Q: How did the Ki (Melanocortin receptor 5 [1]) turn out when `O=C(NCCc1ccc(Cl)cc1Cl)c1ccc(NC(=NC2CCCCC2)N2CCC(N3CCCC3)CC2)cc1` was run?
A: 77 nM

Q: `O=C(NCCc1ccc(Cl)cc1Cl)c1ccc(N/C(=N/C2CCCCC2)N2CCNCC2)cc1` was tested. Which IA (Melanocortin receptor 4 [5]) did it give?
A: 28%

Q: What does the source list for `O=C(NCCc1ccc(Cl)cc1Cl)c1ccc(NC(=NC2CCCCC2)N2CCNCC2)cc1`?
A: Ki [6]: 400 nM; Ki (Melanocortin receptor 3): 2200 nM; Ki (Melanocortin receptor 5 [1]): 18 nM; Ki (Melanocortin receptor 4 [2]): 650 nM; IC50 (Melanocortin receptor 5 [4]): 460 nM

Q: How did the Ki (Melanocortin receptor 5 [1]) turn out when `O=C(NCCc1ccc(Cl)cc1Cl)c1ccc(NC(=NC2CCCCC2)N2CCN(Cc3ccccc3)CC2)cc1` was run?
A: 44 nM
